Our source for the GI50 values is ChEMBL document CHEMBL1240409, “Design, synthesis and evaluation of (E)-alpha-benzylthio chalcones as novel inhibitors of BCR-ABL kinase” (Bioorg Med Chem, 2010).

Structures are written as SMILES.

One experiment has as its system DU-145. The experiment is described as follows: Growth inhibition of human DU145 cells after 96 hrs by trypan blue exclusion assay. Conditions: DU-145, 96 h. In kind it is functional.
In another experiment the test system is K562. The experiment in a line: Growth inhibition of human K562 cells expressing p210Bcr/Abl after 96 hrs by trypan blue exclusion assay. In kind it is functional, cell-based. Conditions: K562, 96 h. A digest of the protocol:
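K562 cells were kept in RPMI with 10% FBS and penicillin–streptomycin at 37 °C under 5% CO2. Cells were seeded at 1 × 10^5 cells/mL with a range of compound concentrations, using DMSO as the negative control. After 96 h, viability was counted by Trypan blue exclusion and expressed as percent of DMSO control to derive GI50.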

As to `O=C(/C(=C\c1ccc([N+](=O)[O-])c(O)c1)SCc1ccc(Br)cc1)c1ccc(Br)cc1`, the results for the GI50 in the experiment with DU-145 and in the experiment on K562 were 10 µM and 1 µM, respectively.

For the compound `COc1ccc(/C=C(/Sc2ccc(C)cc2)C(=O)c2ccc(Br)cc2)cc1`, the GI50 (in general, the concentration that inhibits growth by half) was 50 µM with DU-145 and 10 µM with K562.

`Cc1ccc(/C=C(\C(=O)c2ccc(Cl)cc2)S(=O)(=O)Cc2ccc(Cl)cc2)s1`: the GI50 in the experiment on DU-145 and in the experiment with K562 was 1 µM each time.

Regarding `Cc1ccc(S/C(=C/c2ccc(Br)cc2)C(=O)c2ccc(Cl)cc2)cc1`, the GI50 in the experiment on DU-145 is 25 µM; in the experiment on K562 it was 50 µM.

Regarding `COc1ccsc1/C=C(\C(=O)c1ccc(Br)cc1)S(=O)(=O)Cc1ccc(Cl)cc1`, the GI50 in the experiment on DU-145 was 50 µM; with K562 it was 25 µM.

As to `O=C(/C(=C/c1ccc(Cl)cc1)Cc1ccc(Cl)cc1)c1ccc(Cl)cc1Cl`, the values for the GI50 with DU-145 and in the experiment on K562 were 10 µM and 1 µM, respectively.

For `O=C(/C(=C\c1ccc(Br)cc1)S(=O)(=O)c1ccc(Br)cc1)c1ccccc1O`, the GI50 with DU-145 is greater than 100 µM; in the experiment with K562 it was 10 µM.

Take `COc1ccccc1/C=C(/Sc1ccc(C)cc1)C(=O)c1ccc(Cl)cc1`: the GI50 was determined as 25 µM with DU-145 and 10 µM in the experiment on K562.

Take `Cc1ccc(S(=O)(=O)/C(=C/c2c(F)c(F)c(F)c(F)c2F)C(=O)c2ccc(Cl)cc2)cc1`: the results for the GI50 with DU-145 and in the experiment on K562 were greater than 100 µM and 50 µM, respectively.

Consider `Cc1ccc(CS(=O)(=O)/C(=C/c2ccc(S(C)(=O)=O)cc2)C(=O)c2ccc(Br)cc2)cc1`, for which the GI50 in the experiment on DU-145 turned out to be 10 µM; in the experiment with K562 it was 1 µM.

In the case of `Nc1ccc(/C=C(/SCc2ccc(F)cc2)C(=O)c2ccc(C(=O)O)cc2)cc1[N+](=O)[O-]`, the GI50 with DU-145 and with K562 was 10 µM in each case.

With `O=C(/C(=C\c1ccc(O)c([N+](=O)[O-])c1)SCc1ccc(Br)cc1)c1ccc(C(F)(F)F)cc1`, the GI50 in the experiment with DU-145 was determined as 10 µM; with K562, 1 µM.

Turning to `O=C(/C(=C\c1ccc(Cl)c([N+](=O)[O-])c1)S(=O)(=O)c1ccc(Br)cc1)c1ccc(Br)cc1`, the GI50 in the experiment with DU-145 was 10 µM; with K562, 1 µM.

Take `Cc1ccc(/C=C(\C(=O)c2ccc([N+](=O)[O-])cc2)S(=O)(=O)Cc2ccc(Cl)cc2)s1`: the GI50 with DU-145 came to 25 µM; with K562, 10 µM.

Turning to `O=C(/C(=C\c1ccc(Br)c(O)c1)S(=O)(=O)c1ccc(Br)cc1)c1ccc(Br)cc1`, the GI50 with DU-145 and with K562 was 50 µM each time.

Turning to `Cc1ccc(S/C(=C/c2c[nH]c3ccc(Br)cc23)C(=O)c2ccc(Br)cc2)cc1`, the figures for the GI50 in the experiment with DU-145 and in the experiment on K562 were 1 µM and 10 µM, respectively.

For the compound `Cc1ccc(S/C(=C/c2ccc(F)cc2C(F)(F)F)C(=O)c2ccc(Br)cc2)cc1`, the GI50 in the experiment with DU-145 and in the experiment with K562 was 25 µM each time.

Take `O=C(/C(=C\c1ccc([N+](=O)[O-])c(O)c1)SCc1ccc(Br)cc1)c1ccc([N+](=O)[O-])cc1`: the GI50 in the experiment with DU-145 and in the experiment on K562 was 1 µM throughout.

For `CCOc1ccc(/C=C(\C(=O)c2ccc(Br)cc2)S(=O)(=O)c2ccc(Br)cc2)c(OCC)c1`, the GI50 in the experiment on DU-145 is 10 µM; with K562, 1 µM.

On to `COc1ccccc1/C=C(\C(=O)c1ccc(Br)cc1)S(=O)(=O)Cc1ccc(F)cc1`, for which the GI50 with DU-145 and with K562 was 25 µM in each case.

`O=C(/C(=C\c1ccc(Cl)cc1)Sc1ccc(Cl)cc1)c1ccc(Cl)cc1`: the GI50 in the experiment on DU-145 and in the experiment on K562 was 1 µM throughout.

In the case of `O=C(/C(=C\c1c(O)cc(O)cc1O)SCc1ccc(Cl)cc1)c1ccc(Cl)cc1`, the GI50 with DU-145 and in the experiment on K562 was greater than 100 µM each time.

`Cc1cc(C)cc(/C=C(/Sc2ccc(Br)cc2)C(=O)c2ccc(Cl)cc2)c1`: the GI50 in the experiment on DU-145 was found to be 10 µM; with K562 it was 1 µM.

As to `COc1ccc(C(=O)/C(=C\c2ccc(O)c([N+](=O)[O-])c2)SCc2ccc(Br)cc2)cc1`, the GI50 with DU-145 and in the experiment on K562 was 10 µM throughout.

As for `COc1ccccc1/C=C(\C(=O)c1ccc([N+](=O)[O-])cc1)S(=O)(=O)Cc1ccc(Cl)cc1`, the GI50 in the experiment on DU-145 and in the experiment with K562 was 10 µM throughout.

Consider `CSc1ccc(/C=C(\C(=O)c2ccc(Cl)cc2)S(=O)(=O)Cc2ccc(C)cc2)cc1`, for which the GI50 in the experiment with DU-145 came out at 10 µM; with K562 it was 25 µM.

As to `O=C(O)c1ccc(C(=O)/C(=C\c2ccc([N+](=O)[O-])c(O)c2)SCc2ccc(Br)cc2)cc1`, the figures for the GI50 in the experiment on DU-145 and with K562 were 10 µM and 1 µM, respectively.

On to `O=C(/C(=C\c1ccccc1OCc1ccccc1)SCc1ccc(Cl)c(Cl)c1)c1ccc(Cl)cc1`, for which the GI50 in the experiment on DU-145 and with K562 was 10 µM in each case.

Consider `COc1ccc(/C=C(/SCc2ccc(Cl)cc2)C(=O)c2ccc(Br)cc2)cc1O`, for which the GI50 in the experiment on DU-145 and in the experiment with K562 was 1 µM throughout.

For `O=C(/C(=C\c1ccc(Cl)cc1)SCc1ccc(Cl)cc1)c1ccccc1Cl`, the values for the GI50 in the experiment with DU-145 and in the experiment with K562 were 30 µM and 1 µM, respectively.

With `COc1ccc(C(=O)C(=Cc2ccc(Br)cc2)S(=O)(=O)Cc2ccc(Br)cc2)cc1`, the GI50 in the experiment on DU-145 and with K562 was 1 µM in each case.

For `Cc1ccsc1/C=C(/SCc1ccccc1F)C(=O)c1ccc(Cl)cc1`, the GI50 in the experiment on DU-145 and in the experiment with K562 was 50 µM each time.

In the case of `O=C(/C(=C\c1ccccc1OCc1ccccc1)S(=O)(=O)Cc1ccc(F)cc1)c1ccc(Cl)cc1`, the results for the 50% growth inhibitory concentration (GI50) in the experiment on DU-145 and in the experiment on K562 were 10 µM and 1 µM, respectively.

Regarding `Cc1ccc(S/C(=C/c2ccc(F)cc2F)C(=O)c2ccc(Br)cc2)cc1`, the GI50 in the experiment with DU-145 and with K562 was greater than 100 µM throughout.

For `COc1ccccc1/C=C(/SCc1ccc(Cl)cc1)C(=O)c1ccc(Br)cc1`, the GI50 in the experiment with DU-145 was determined as 1 µM; in the experiment on K562, 10 µM.

Regarding `O=C(/C(=C\c1ccc(O)cc1O)Sc1ccccc1Br)c1ccc(Br)cc1`, the GI50 in the experiment with DU-145 and in the experiment with K562 was 50 µM in each case.

On to `COc1ccccc1/C=C(\C(=O)c1ccc(Cl)cc1)S(=O)(=O)Cc1ccc(C)cc1`, for which the GI50 in the experiment with DU-145 and in the experiment with K562 was 10 µM in each case.

As to `Cc1ccsc1/C=C(/SCc1ccc(Cl)c(Cl)c1)C(=O)c1ccc(Cl)cc1`, the GI50 with DU-145 and in the experiment with K562 was 50 µM in each case.

Take `O=C(/C(=C\c1ccc(O)c([N+](=O)[O-])c1)SCc1ccc(Br)cc1)c1ccc(O)cc1O`: the figures for the GI50 with DU-145 and in the experiment with K562 were greater than 100 µM and 50 µM, respectively.

Regarding `COc1ccc(/C=C(\C(=O)c2ccc(Br)cc2)S(=O)(=O)Cc2ccc(F)cc2)cc1`, the GI50 in the experiment with DU-145 and with K562 was 25 µM each time.

As to `CCOc1cc(/C=C(\SCc2ccc(Cl)cc2Cl)C(=O)c2ccc(Cl)cc2)ccc1O`, the GI50 in the experiment with DU-145 was 10 µM; with K562, 1 µM.

In the case of `COc1cc(/C=C(/SCc2ccc(Br)cc2)C(=O)c2ccc(Br)cc2)cc([N+](=O)[O-])c1O`, the 50% growth inhibitory concentration (GI50) in the experiment with DU-145 and in the experiment on K562 was 25 µM in each case.

For `Cc1ccc(S/C(=C/c2ccc(-c3ccccc3)cc2)C(=O)c2ccc(Br)cc2)cc1`, the GI50 is 50 µM with DU-145 and 25 µM in the experiment on K562.

Consider `Cc1cc(C)cc(/C=C(\C(=O)c2ccc(Cl)cc2)S(=O)(=O)Cc2ccc(Cl)cc2)c1`, for which the GI50 with DU-145 and in the experiment with K562 was 1 µM throughout.

Regarding `CCOc1ccc(/C=C(\C(=O)c2ccc(Cl)cc2)S(=O)(=O)c2ccc(C)cc2)cc1OC`, the GI50 with DU-145 and in the experiment with K562 was 1 µM throughout.
